Assay outcomes from PubChem BioAssay.
Ecoli WT expand: blocks growth of wild type E. coli BW25113; growth inhibition, % at 100 µM; OD600 absorbance; 98,000 compounds, 0.15% hits; AID 710;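 active means growth inhibition above about 50% at one test dose, limit read from the data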;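 further: growth measured after 20 h incubation at 37 °C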
PostGolgi ctrl: yeast control strain growth, post-Golgi counter-screen; inhibition, % at 10 µM; AID 738; 98,000 compounds, 5% hits; efflux-deficient yeast background strain, growth absorbance A615, 16 h
PLAP activator: activates human placental alkaline phosphatase. P05187. purified PLAP enzyme, luminescent substrate read-out; active compounds read high. activation fold at 20 µM. 96,000 compounds, 1.2% hits. AID 696; in the data active means activation fold above about 2
HePTP inh: inhibitors of human HePTP phosphatase; 110,000 compounds, 0.64% hits; recombinant HePTP phosphatase activity, OD absorbance; P35236; inhibition, % at 20 µM; in the data active means inhibition above about 50%;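 further: plate controls were vehicle for no effect and reference inhibitor for full effect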
Target sequence (P35236 whole entry, looked up): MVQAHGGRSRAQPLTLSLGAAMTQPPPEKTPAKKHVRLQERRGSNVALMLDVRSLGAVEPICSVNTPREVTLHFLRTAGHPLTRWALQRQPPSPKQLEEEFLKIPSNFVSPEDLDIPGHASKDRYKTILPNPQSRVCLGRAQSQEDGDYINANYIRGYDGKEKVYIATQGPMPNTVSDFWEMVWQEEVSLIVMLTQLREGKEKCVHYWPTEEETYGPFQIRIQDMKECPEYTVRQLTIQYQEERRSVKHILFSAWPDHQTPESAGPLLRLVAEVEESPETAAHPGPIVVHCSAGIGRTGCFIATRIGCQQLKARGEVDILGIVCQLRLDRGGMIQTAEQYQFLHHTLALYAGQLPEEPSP
PostGolgi yeast: growth inhibition of a yeast mutant, post-Golgi transport screen; inhibition, % at 10 µM; post-Golgi transport phenotypic cell assay; 98,000 compounds, 0.9% hits;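 further: yeast cells grown in 1536-well plates; yeast grown about 18 h at 30C before absorbance read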
tolC growth inh: blocks growth of E. coli BW25113 tolC mutant; growth inhibition, % at 10 µM (by protocol); OD615; 65,000 compounds, 2.2% hits; AID 573;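 active means growth inhibition at or above a cutoff equal to the mean over every tested compound plus 3 SD, cut at about 60% in these data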;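 further: growth measured after 20 h incubation at 37 °C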
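Test system – E. coli BW25113 ΔtolC::kan, tolC deletion mutant strain · Detection – OD at 615 nm · Buffer or medium – LB with kanamycin 50 µg/mL · Times – 20 h compound exposure of bacteria at 37 °C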
Active calls of the source: *; nt = no result given. In the library only some 5.4% were active in any assay of this set; here they are far more common. Unless noted, no stated cut-off is given here; in the data, active means inhibition above about 30%; inactive means the rest.

SMILES	Ecoli WT expand	PostGolgi ctrl	PLAP activator	HePTP inh	PostGolgi yeast	tolC growth inh
COc1cc(C)c(Nc2ccccc2)c(C)c1	nt	nt	nt	-5	nt	nt
O=C(N/N=C/c1ccc(O)c(I)c1)c1ccncc1	nt	nt	nt	8	nt	nt
Cc1ccc(C(=O)NC2CC(C)(C)NC(C)(C)C2)cc1[N+](=O)[O-]	nt	nt	nt	7	nt	nt
CCN(C(=O)c1coc(=O)c2ccccc12)c1cc(OC)ccc1OC	-7	38*	1	10	-5	-8
CCOC(=O)c1c(N)sc(C(=O)Nc2ccc(OC)cc2)c1C	nt	nt	nt	-12	nt	nt
COc1ccc(CC(=O)Nc2ccc(-c3nc4ccccc4o3)c(O)c2)cc1OC	nt	nt	nt	89*	nt	nt
COc1ccc(S(=O)(=O)N2CCC(C(=O)NCCc3ccc4c(c3)OCO4)CC2)cc1	4	39*	1.3	-4	1	9
Cc1csc(-c2cc3ccc(O)c(CN4CC5(C)CC4CC(C)(C)C5)c3oc2=O)n1 (stereo not given)	nt	nt	nt	76*	nt	nt
c1ccc(-n2nnnc2Oc2ccc(-c3nnco3)cc2)cc1	-5	42*	nt	10	0	2
COc1ccccc1N1CCN(C(c2ccccc2Cl)c2nnnn2C(C)(C)C)CC1 (stereo not given)	-11	38*	1.6	8	16	63*
COc1ccc(N=C2S/C(=C\c3ccc(N4CCOCC4)o3)C(=O)N2CCc2c[nH]c3ccccc23)cc1	-8	32*	1.2	nt	12	nt
CC(=O)c1sc(NC(=O)C2(F)C(F)(F)C(F)(F)C(F)(F)C(F)(F)C2(F)F)nc1C	8	22	1.2	0	-1	100*
Cc1nc2ccc(C(C(F)(F)F)(C(F)(F)F)C(F)(F)F)cc2[nH]1	3	66*	1.3	8	8	100*
O=C(CSc1nc(Nc2ccccc2)nc(N2CCOCC2)n1)Nc1ccc([N+](=O)[O-])cc1	5	17	1.5	nt	44*	nt
Cc1csc(NC(=O)c2cccc(Cn3nc(C)c(Br)c3C)c2)n1	-1	15	1.2	7	8	73*
Cc1cc(C)c(C)c(S(=O)(=O)N2CCC(C(=O)OCC(=O)N3c4ccccc4NC(=O)C3(C)C)CC2)c1C	-20	11	1.7	nt	3	nt
COC(=O)C1=NN(C(=O)c2cccc(Br)c2)C(O)(c2ccccc2)C1 (stereo not given)	nt	nt	nt	3	nt	nt
CC(C)(C)c1ccc(OCC(=O)Nc2ccc(NC(=O)c3ccco3)c(Cl)c2)cc1	nt	nt	nt	-2	nt	nt
COc1ccc(NC2SC(=O)N(CC(=O)O)C2=O)cc1 (stereo not given)	-4	37*	1	3	9	-17
Cc1ccccc1NC(=O)C(=O)NNC(=O)c1ccc(Cl)cc1	nt	nt	nt	-7	nt	nt
O=C(/C=C/c1ccc(/C=C/C(=O)c2cccc(N3C(=O)C=CC3=O)c2)cc1)c1cccc(N2C(=O)C=CC2=O)c1	nt	nt	nt	10	nt	nt
CCC1CC2CC(NC(C)=O)C1C2 (stereo not given)	-1	33*	1.1	nt	0	nt
C=CCNC(=O)c1onc(CSc2ccc(C(C)C)cc2)c1C(=O)O	-13	33*	1.3	nt	-4	nt
COc1ccc(N2CCN(Cc3cc(=O)oc4ccc(Cl)cc34)CC2)cc1	1	-1	0.9	5	4	-9
COC(=O)c1nnn(-c2nonc2N)c1CSc1nc2ccccc2s1	0	60*	1.1	11	5	10
SMILES	Ecoli WT expand	PostGolgi ctrl	PLAP activator	HePTP inh	PostGolgi yeast	tolC growth inh
C/C(=N/OCC(=O)Nc1sc2c(c1C#N)CCCC2)c1ccc(Br)cc1	nt	nt	nt	2	nt	nt
C#CCOc1ccc(/C=C2\C(=O)NC(=O)N(c3ccc(Cl)cc3)C2=O)cc1OC	nt	nt	nt	2	nt	nt
O=C1c2ccccc2C(=O)N1CCc1csc(-c2cccc(F)c2)n1	-20	42*	0.9	nt	-5	nt
CCN(CC)S(=O)(=O)c1ccc(C)c(C(=O)O)c1	nt	nt	nt	8	nt	nt
CCOC(=O)c1c(C=O)c(C)n(Cc2ccc(Cl)cc2)c1C	12	42*	0.8	nt	3	nt
COC(=O)c1ccc(N2CCC(c3cc(-c4ccc(OC)cc4)n[nH]3)CC2)c([N+](=O)[O-])c1	-13	27	1.2	nt	8	nt
CCOC(=O)C1=C(C)N=c2s/c(=C\c3cccn3C)c(=O)n2C1c1cccc(OC)c1OC (stereo not given)	-5	33*	1	-6	-1	8
COC(=O)c1cn(CC(=O)N2CCCCC2C)c2ccccc12 (stereo not given)	-1	1	1	nt	0	nt
O=C(CSc1nc2ccc([N+](=O)[O-])cc2[nH]1)c1ccc(F)cc1	nt	nt	nt	-5	nt	nt
COc1ccc(NC(=O)COC(=O)c2c3c(nc4ccccc24)CCCC3)cc1Cl	-16	79*	1.2	nt	49*	nt
